Common to all, as to type: functional, cell-based
The subject of one assay is A549. Nature of the assay: Antiproliferative activity against human A549 cells after 72 hrs by WST-8 assay. The following applies: A549, 72 h. Summed up: (§1)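 The procedure follows an earlier report. Human A549 lung adenocarcinoma and HeLa cervix adenocarcinoma lines came from RCB; PANC-1 pancreatic epithelioid carcinoma, PSN-1 pancreatic adenocarcinoma and MDA-MB-231 breast adenocarcinoma came from ATCC. All were maintained in-house and grown in 96-well plates. Cell absorbance was read on a microplate reader and IC50 derived. 5-Fluorouracil served as positive control.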
A general note: Tetrazolium assays rely on reduction of a dye to a coloured formazan, in cell work by metabolically active cells.

In another assay the test system is HeLa. In words: Antiproliferative activity against human HeLa cells after 72 hrs by WST-8 assay. Summed up: as §1
The next assay deals with MDA-MB-231. In words: Antiproliferative activity against human MDA-MB-231 cells after 72 hrs by WST-8 assay. The following applies: MDA-MB-231, 72 h. An outline of the steps:
as §1

The nature of assay [1]: Antiproliferative activity against human PANC1 cells after 72 hrs by WST-8 assay. The conditions noted are these: PANC-1, 72 h. Summed up: as §1
For a further assay, the system named is PSN1. In words: Antiproliferative activity against human PSN1 cells after 72 hrs by WST-8 assay. The following applies: PSN1, 72 h. An outline of the steps: as §1

We go through eleven compounds from ChEMBL document CHEMBL3763087, “Picrajavanicins A-G, Quassinoids from Picrasma javanica Collected in Myanmar” (J Nat Prod, 2015).

A word on the IC50: it is the midpoint of a concentration-inhibition curve. High values mean weaker potency in that assay, low ones greater potency in that assay.

Turning to `COC1=C(C)[C@]2(O)CC(=O)O[C@@H]3C[C@H]4CC[C@H](O)C(=O)[C@]4(C)[C@@H](C1=O)[C@@]32C`, the IC50 (in the assay with A549; with HeLa; with MDA-MB-231; in assay [1]; with PSN1) was more than 10 µM in each case.
Turning to `COC1=CC[C@@H]2C[C@H]3OC(=O)C[C@H]4C(C=O)=C(OC)C(=O)[C@H]([C@@]2(C)C1=O)[C@@]34C`, the IC50 (with A549; in the assay with HeLa; in the assay with MDA-MB-231; in assay [1]; in the assay on PSN1) was more than 10 µM throughout.
Turning to `COC1=CC[C@@H]2C[C@H]3OC(=O)C=C4C(C)=C(OC)C(=O)[C@H]([C@@]2(C)C1=O)[C@]43C`, the IC50 (with A549; in the assay with HeLa; in the assay on MDA-MB-231; in assay [1]; in the assay with PSN1) was more than 10 µM in each case.
Take `COC1=C(C)[C@@H]2CC(=O)O[C@@H]3C[C@H]4CC[C@H](O)C(=O)[C@]4(C)[C@@H](C1=O)[C@@]32C`: the IC50 (in the assay with A549; in the assay on HeLa; in the assay on MDA-MB-231; in assay [1]; in the assay with PSN1) was more than 10 µM each time.
`COC1=CC[C@@H]2C[C@H]3OC(O)C[C@H]4C(C)=C(OC)C(=O)[C@H]([C@@]2(C)C1=O)[C@@]34C` (stereo not given in full): the 50% inhibitory concentration (IC50) (in the assay on A549; in the assay on HeLa; with MDA-MB-231; in assay [1]; with PSN1) was more than 10 µM each time.
As to `COC1=CC[C@@H]2C[C@H]3OC(=O)C=C4C(CO)=C(OC)C(=O)[C@H]([C@@]2(C)C1=O)[C@]43C`, the 50% inhibitory concentration (IC50) (in the assay with A549; with HeLa; with MDA-MB-231; in assay [1]; in the assay with PSN1) was more than 10 µM each time.
For `COC1=C(OC)C(=O)[C@@]2(C)[C@H](C1)C[C@H]1OC(=O)C[C@@]3(O)C(C)=C(OC)C(=O)[C@H]2[C@@]13C`, the concentration for half-maximal inhibition (IC50) (in the assay with A549; in the assay with HeLa; with MDA-MB-231; in assay [1]; in the assay on PSN1) was more than 10 µM each time.
In the case of `COC1=CC[C@@H]2C[C@H]3OC(=O)C[C@H]4C(C)=C(OC)C(=O)[C@H]([C@@]2(C)C1=O)[C@@]34C`, the IC50 (with A549; in the assay on HeLa; in the assay with MDA-MB-231; in assay [1]; in the assay with PSN1) was more than 10 µM in each case.
In the case of `COC1=C(OC)C(=O)[C@@]2(C)[C@H](C1)C[C@H]1OC(=O)C[C@H]3C(C)=C(OC)C(=O)[C@H]2[C@@]13C`, the 50% inhibitory concentration (IC50) (in the assay with A549; with HeLa; in the assay on MDA-MB-231; in assay [1]; in the assay on PSN1) was more than 10 µM in each case.
In the case of `COC1=C(C)[C@@H]2CC(=O)O[C@@H]3C[C@H]4CC[C@H](OC)C(=O)[C@]4(C)[C@@H](C1=O)[C@@]32C`, the IC50 (in the assay on A549; in the assay with HeLa; in the assay on MDA-MB-231; in assay [1]; with PSN1) was more than 10 µM in each case.
As to `O=c1[nH]cc(F)c(=O)[nH]1` [FLUOROURACIL], the IC50 came out at 9 µM in the assay with A549; 6.4 µM in the assay with HeLa; 1.1 µM with MDA-MB-231; 0.4 µM in assay [1]; 8.7 µM with PSN1.
